ChEMBL document CHEMBL4699492, “Discovery of Novel Pyrazolo[3,4-b] Pyridine Derivatives with Dual Activities of Vascular Remodeling Inhibition and Vasodilation for the Treatment of Pulmonary Arterial Hypertension” (J Med Chem, 2020)
Calls of active or inactive are those of the source. The rule behind the calls is not given here.

What was measured:
Rattus norvegicus [1] = experiment: Inhibition of vascular remodeling activity in Sprague-Dawley rat model of hypoxia-induced pulmonary artery hypertension assessed as right ventricular systolic pressure at 10 mg/kg, po administered daily for 2 weeks by catheter method (reference value: 26.2 mmHg); format: functional
[2] = system: Pulmonary Artery Smooth Muscle Cells; experiment: Stimulation of sGC in HPASMC assessed as increase in intracellular cGMP level measured after 1 hr in absence of PDE5 inhibitor IBMX and presence of sGC inhibitor ODQ by cGMP-d2/europium cryptate reagent based HTRF assay; format: tissue-based; conditions: Homo sapiens, filed as activator
Outline: (§1)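 HPASMCs were suspended at 100,000 cells/mL in PBS with 0.2% BSA, with or without 10 µM ODQ. Compounds were added as a 6-point, 10-fold dilution series; the top 2× stock was 200 µM. Incubation was 1 h at room temperature, in triplicate. cGMP-d2 in lysis buffer and europium cryptate were then added for 1 h before HTRF reading. Three independent experiments.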

[3] = Effect on total Smad2/3 level in lungs of Sprague-Dawley rat model of hypoxia-induced pulmonary artery hypertension at 10 mg/kg, po administered daily for 2 weeks by Western blot analysis; format: ADME, organism-based; conditions: in vivo, 336 h
Outline: (§2)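 Hypoxic PAH model in male SD rats (160-200 g) kept at 10% O2 for 4 weeks. Oral dosing at 10 mg/kg daily for 14 days, suspended in 0.5% CMC-Na; control and hypoxia groups received vehicle only. Lungs homogenized in RIPA with protease and phosphatase inhibitors. 30 µg protein run on 10% SDS-PAGE, then PVDF blotting, with β-actin as loading reference. Three independent runs.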

Rattus norvegicus [4] = experiment: Inhibition of vascular remodeling activity in Sprague-Dawley rat model of hypoxia-induced pulmonary artery hypertension assessed as increase in body weight at 10 mg/kg, po administered daily for 2 weeks; format: functional, organism-based
Rattus norvegicus [5] = experiment: Inhibition of vascular remodeling activity in Sprague-Dawley rat model of hypoxia-induced pulmonary artery hypertension assessed as reduction in alpha-SMA expression in lungs at 10 mg/kg, po administered daily for 2 weeks by Western blot analysis; format: functional, organism-based
Outline: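 Lungs came from hypoxic SD rats (10% O2, 4 weeks) dosed orally at 10 mg/kg daily for 14 days. Tissue was homogenised in RIPA buffer with protease and phosphatase inhibitors. 30 µg of protein was run on 10% SDS-PAGE and transferred to PVDF. Blots were probed overnight at 4 °C with anti-α-SMA (1:1000) and anti-β-actin (1:2000) and detected by fluorescence.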

Aorta = experiment: Vasodilating activity in Sprague-Dawley rat aortic rings assessed as reduction in phenylephrine-induced contractions at 1 uM relative to control; format: functional
Outline: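 Thoracic aorta from male SD rats (250-280 g) anesthetized with chloral hydrate, cut into 4 mm rings. Rings held in Krebs-Henseleit at 37 °C gassed with 95% O2/5% CO2, under 2 g resting tension, equilibrated 60 min, and precontracted with 10^-7 M phenylephrine. Cumulative concentrations of 3×10^-9 to 10^-6 M (final) applied. Percent relaxation of the initial contraction taken at 1 µM, and EC50 derived.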

Rattus norvegicus [6] = experiment: Inhibition of vascular remodeling activity in Sprague-Dawley rat model of hypoxia-induced pulmonary artery hypertension assessed as reduction in TGFbeta expression in lungs at 10 mg/kg, po administered daily for 2 weeks by Western blot analysis; format: functional, organism-based; outline: as §2
[7] = Antiproliferative activity against HLF1 cells measured after 48 hrs under hypoxic condition by CCK8 assay; format: functional, cell-based; conditions: Homo sapiens, HLF1, 48 h
Outline: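 HPASMCs were grown in high-glucose D-MEM with 20% FBS, and HLF1 in D-MEM/F-12 (1:1) with 10% FBS. Cells were seeded for exponential growth, then exposed to a range of compound concentrations for 48 h at 37 °C under hypoxia (1% O2, 5% CO2, 94% N2). CCK-8 was added for 4 h and absorbance read at 490 nm. IC50 came from dose-response curves averaged over three independent experiments.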

[8] = molecular target: T1, AMP-activated protein kinase, AMPK (Homo sapiens) (UniProt P54646+O43741+P54619+Q9UGJ0+Q9Y478+Q13131+Q9UGI9); experiment: Inhibition of AMPK in hypoxia-induced HPASMC assessed as reduction in cell migration measured after 24 hrs by wound healing assay; format: tissue-based; conditions: Pulmonary Artery Smooth Muscle Cells, dose microM 5-10, time 24.0 hrs
Outline: (§3)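 Wound-healing assay. 5 × 10^4 cells were seeded per well and grown 24 h to near confluence. The monolayer was scratched with a pipette tip and washed with PBS. Cells were then kept in 1% FBS medium with TGF-β (10 ng/mL) or under hypoxia (1% O2, 5% CO2, 94% N2), alone or with compound. Migration ran 24 h at 37 °C, imaged at 0 and 24 h. Mean ± SD from three independent experiments.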

[9] = Antiproliferative activity against HPASMC assessed as reduction in TGFbeta-induced cell proliferation measured after 48 hrs by CCK8 assay; format: functional, tissue-based; conditions: Homo sapiens, Pulmonary Artery Smooth Muscle Cells
Outline: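 HPASMCs grown in high-glucose D-MEM with 20% FBS and HLF1 in D-MEM/F-12 (1:1) with 10% FBS. Cells stimulated with TGF-β (10 ng/mL) at 37 °C, 5% CO2, then exposed to a concentration range for 48 h. CCK-8 added for 4 h and absorbance read at 490 nm. IC50 derived from the curves.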

[10] = molecular target: cGMP-specific 3',5'-cyclic phosphodiesterase (Homo sapiens) (UniProt O76074); experiment: Inhibition of PDE5A1 catalytic domain (535 to 860 residues) (unknown origin) expressed in Escherichia coli BL21 (DE3) at 100 nM using [3H]cGMP as substrate after 15 mins by liquid scintillation counting method relative to control
Outline: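 PDE reaction in 50 mM Tris-HCl pH 8.0 with 4 mM MnCl2 or 10 mM MgCl2 and 1 mM DTT, using 3H-cGMP substrate. Run 15 min at room temperature, stopped with 0.2 M ZnSO4, and product precipitated with 0.2 M Ba(OH)2. Radioactivity of the supernatant counted by liquid scintillation. Inhibition rate calculated, with sildenafil as reference.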

[11] = Protein binding in rat plasma; format: ADME, cell-free; conditions: read-out: PPB (converted)
Rattus norvegicus [12] = experiment: In vivo stimulation of sGC in Sprague-Dawley rat model of hypoxia-induced pulmonary artery hypertension assessed as increase in phosphorylation levels of VASP in lungs at 10 mg/kg, po administered daily for 2 weeks by Western blot analysis; format: functional, organism-based
[13] = molecular target: T1, AMP-activated protein kinase, AMPK (Homo sapiens); experiment: Inhibition of AMPK in TGFbeta-induced HLF1 cells assessed as reduction in cell migration measured after 24 hrs by wound healing assay; format: cell-based; conditions: dose microM 5-10, time 24.0 hrs; outline: as §3
[14] = system: Pulmonary Artery Smooth Muscle Cells; experiment: Stimulation of sGC in HPASMC assessed as increase in intracellular cGMP level measured after 1 hr in absence of PDE5 inhibitor IBMX and sGC inhibitor ODQ by cGMP-d2/europium cryptate reagent based HTRF assay; format: tissue-based; conditions: Homo sapiens, filed as activator; outline: as §1
[15] = Protein binding in human plasma; format: ADME, cell-free; conditions: read-out: PPB (converted)
[16] = Effect on total ACC level in lungs of Sprague-Dawley rat model of hypoxia-induced pulmonary artery hypertension at 10 mg/kg, po administered daily for 2 weeks by Western blot analysis; format: ADME, organism-based; conditions: in vivo, 336 h; outline: as §2
Rattus norvegicus [17] = experiment: In vivo inhibition of AMPK in Sprague-Dawley rat model of hypoxia-induced pulmonary artery hypertension assessed as reduction in AMPK phosphorylation in lungs at 10 mg/kg, po administered daily for 2 weeks by Western blot analysis; format: functional, organism-based; outline: as §2

- inhibition [8]: Dose-dependent effect
- inhibition [10]: 4.3%
- fraction unbound [11]: 0.007
- inhibition [13]: Dose-dependent effect
- fraction unbound [15]: 0.002
SMILES: Cc1ccccc1COc1nc2c(cc1-c1nc(N)cc(N)n1)c(C)nn2-c1ccccc1
- Activity (Rattus norvegicus [1]): 22 mmHg
- Activity [2]: Active
- Activity [3]: Non-Toxic
- inhibition (Rattus norvegicus [4]): Active
- inhibition (Rattus norvegicus [5]): Active
- Emax at 1 µM (Aorta): 63.2%
- inhibition (Rattus norvegicus [6]): Active
- IC50 [7]: 34.9 µM
- IC50 [9]: 17 µM
- Activity (Rattus norvegicus [12]): Active
- Activity [14]: Active
- Activity [16]: Non-Toxic
- inhibition (Rattus norvegicus [17]): Active
